The source made the active and inactive calls. The rule behind the calls is not given here.
What was measured:
[1] = target: Cellular tumor antigen p53 (Homo sapiens) (UniProt P04637); assay: Induction of phospho-p53 accumulation in human T24 cells assessed as activation of bak at 1 to 10 uM after 48 hrs by Hoechst 33258 staining based fluorescence confocal microscopic analysis; format: cell-based
In short: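 T24 cells treated for 48 h, fixed in 4% paraformaldehyde. Immunostained with antibody to active (N-terminal) Bak and a Cy3-conjugated secondary antibody. Imaged by confocal microscopy at 400×.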

[2] = tested on: T-24; assay: Cell cycle arrest in human T24 cells assessed as accumulation at sub-G1 phase at 1 to 10 uM after 48 hrs by propidium iodide staining based FACS analysis; format: functional
In short: (§1)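 Cells treated with 1−10 μM for 48 h, trypsinized, and fixed in 70% ethanol. Stained with 50 μg/mL propidium iodide and phase distribution analyzed by flow cytometry. Mean ± SD from three independent measurements.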

[3] = tested on: Mus musculus; assay: Toxicity in BALB/C nude mouse xenografted with human HepG2 cells at 6 to 12 mg/kg, ip administered every 2 days for 16 days; format: organism-based; conditions: in vivo
In short: (§2)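 Male BALB/C nude mice with HepG2 flank xenografts, n = 6/group. Given ip 6 or 12 mg/kg every 2 days in 5% DMSO/saline; vehicle and HCPT 6 mg/kg as controls. Clinical signs, food intake and body weight monitored; tumour size and weight measured three times weekly.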

[4] = tested on: HepG2; assay: Antiproliferative activity against human HepG2 cells by MTT assay; format: functional, cell-based
In short: (§3)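 Cell lines cultured in RPMI 1640 with 10% FBS. Viability read by MTT (5 mg/mL, 4 h at 37 °C), with formazan dissolved in DMSO and absorbance taken at 490 nm. Viability (%) = A490 treated / A490 control × 100. IC50 taken from dose-response curves, from three independent experiments each run in triplicate.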

[5] = tested on: T-24; assay: Induction of apoptosis in human T24 cells assessed as live cells at 1 uM by Annexin V-FITC/propidium iodide based flow cytometric analysis (reference value: 89.5%); format: functional
[6] = tested on: Mus musculus; assay: Effect on p53 expression in BALB/C nude mouse xenografted with human T24 cells at 6 to 12 mg/kg, ip administered every 2 days for 16 days by immunoblot analysis
[7] = tested on: T-24; assay: Effect on p53 protein expression in human T24 cells up to 10 uM after 24 hrs by Western blot analysis; format: functional, cell-based
In short: (§4)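 T24 cells (3 × 10^5 per well) grown to 85–95% confluence, then exposed 24 h to 0–10 μM. Whole-cell extracts run on SDS-PAGE and blotted to nitrocellulose. Probed with the indicated antibodies and AP-linked anti-rabbit IgG, with ECL detection. Blots stripped and reprobed for β-actin as loading control.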

[8] = tested on: J82; assay: Cell cycle arrest in human J82 cells assessed as accumulation at G2 phase at 5 uM after 48 hrs by propidium iodide staining based FACS analysis (reference value: 10.92 %); format: functional; in short: as §1
[9] = tested on: T-24; assay: Induction of apoptosis in human T24 cells assessed as necrotic cells at 1 uM by Annexin V-FITC/propidium iodide based flow cytometric analysis (reference value: 8.53%); format: functional
[10] = tested on: T-24; assay: Induction of membrane disruption in human T24 cells at 1 to 10 uM after 1 hr by propidium iodide staining based FACS analysis; format: functional, cell-based
In short: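 T24 cells exposed 1 h to 1–10 μM, then trypsinised and washed in PBS. Resuspended in 50 μg/mL propidium iodide in PBS and analysed immediately by flow cytometry with a 488 nm argon laser.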

[11] = tested on: Mus musculus; assay: Toxicity in BALB/C nude mouse xenografted with human HepG2 cells assessed as effect on food consumption at 6 to 12 mg/kg, ip administered every 2 days for 16 days; format: organism-based; conditions: in vivo; in short: as §2
[12] = tested on: T-24; assay: Antiproliferative activity against human T24 cells harboring p53 siRNA up to 5 uM after 48 hrs by MTT assay; format: functional, cell-based
In short: (§5)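 T24 cells pre-exposed to p53-siRNA or scrambled RNA for 24 h, then treated with a concentration series for 48 h. Proliferation measured by MTT read at 490 nm, expressed as % of control absorbance.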

[13] = tested on: T-24; assay: Effect on cell cycle distribution in human T24 cells assessed as early apoptotic cells at 10 uM after 1 hr by Annexin V-FITC/propidium iodide staining based FACS analysis relative to control; format: functional
[14] = tested on: T-24; assay: Induction of apoptosis in human T24 cells assessed as late apoptotic cells at 10 uM by Annexin V-FITC/propidium iodide based flow cytometric analysis (reference value: 0.193%); format: functional
[15] = tested on: T-24; assay: Induction of apoptosis in human T24 cells assessed as necrotic cells at 10 uM by Annexin V-FITC/propidium iodide based flow cytometric analysis (reference value: 8.53%); format: functional
[16] = tested on: T-24; assay: Antiproliferative activity against human T24 cells harboring scRNA after 48 hrs by MTT assay; format: functional, cell-based; in short: as §5
[17] = target: Cellular tumor antigen p53 (Homo sapiens) (UniProt P04637); assay: Activation of p53 in human T24 cells assessed as increase in cyclinE-CDK2 complex formation up to 10 uM after 24 hrs by Western blot analysis; format: cell-based
In short: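 T24 cells, 3 × 10^5 per well, grown to 85−95% confluence, then exposed to 0−10 μM for 24 h. Whole-cell extracts in sample buffer run on SDS-polyacrylamide gels and transferred to nitrocellulose. Blots probed with primary antibodies and AP-linked anti-rabbit IgG, detected by ECL. Blots stripped and reprobed for β-actin as loading control.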

[18] = tested on: T-24; assay: Induction of DNA damage in human T24 cells assessed as gammaH2AX level up to 10 uM by immunoblot analysis; format: functional, cell-based
[19] = tested on: T-24; assay: Effect on light absorption in human T24 cells up to 10 uM after 1 hr at 490 nanometer; format: functional, cell-based
In short: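 T24 cells treated at 1−10 μM for 1 h, then absorbance read at 490 nm to check for interference with the MTT read-out.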

[20] = tested on: J82; assay: Cell cycle arrest in human J82 cells assessed as accumulation at S phase at 5 uM after 48 hrs by propidium iodide staining based FACS analysis (reference value: 46.79 %); format: functional; in short: as §1
[21] = tested on: T-24; assay: Effect on p53 expression in human T24 cells up to 10 uM after 24 hrs by Western blot analysis; format: functional, cell-based; in short: as §4
[22] = tested on: PC-3; assay: Antiproliferative activity against p53 null human PC3 cells by MTT assay; format: functional, cell-based; in short: as §3
[23] = tested on: HepG2; assay: Antitumor activity against human HepG2 cells xenografted in BALB/C nude mouse assessed as tumor growth inhibition at 12 mg/kg, ip administered every 2 days for 16 days relative to control; format: functional; conditions: read-out: TGI
In short: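 Male BALB/c nude mice, 6 weeks old, given subcutaneous flank injections of 5 × 10^6 HepG2 cells. Mice with 80−200 mm3 tumors randomized, n = 6 per group, and dosed ip every other day with 6 or 12 mg/kg. Vehicle 5% DMSO in saline; HCPT 6 mg/kg as positive control. Tumor volume (lw²/2) and body weight measured three times weekly.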

[24] = tested on: T-24; assay: Effect on cell cycle distribution in human T24 cells assessed as late necrotic cells at 10 uM after 1 hr by Annexin V-FITC/propidium iodide staining based FACS analysis (reference value: 1.71%); format: functional
[25] = tested on: T-24; assay: Effect on cell cycle distribution in human T24 cells assessed as late apoptotic cells at 5 uM after 1 hr by Annexin V-FITC/propidium iodide staining based FACS analysis relative to control; format: functional

Sequence of Cellular tumor antigen p53 (Homo sapiens) (P04637 whole entry, looked up): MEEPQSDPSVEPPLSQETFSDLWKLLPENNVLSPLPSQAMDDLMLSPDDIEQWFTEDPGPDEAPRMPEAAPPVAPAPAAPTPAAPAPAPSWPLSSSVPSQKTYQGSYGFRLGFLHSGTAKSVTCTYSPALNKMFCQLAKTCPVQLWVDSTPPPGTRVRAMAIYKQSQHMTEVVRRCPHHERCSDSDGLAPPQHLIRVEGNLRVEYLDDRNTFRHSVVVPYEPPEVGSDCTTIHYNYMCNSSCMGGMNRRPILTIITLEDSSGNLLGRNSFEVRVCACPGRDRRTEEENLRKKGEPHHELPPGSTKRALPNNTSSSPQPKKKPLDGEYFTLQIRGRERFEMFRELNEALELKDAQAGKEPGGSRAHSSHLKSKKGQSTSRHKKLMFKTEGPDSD

With CN(C)CCNc1nn2c(=O)c3cc(Br)ccc3nc2c2ccccc12 the Activity [1] was “Active”, the Activity [2] was “Active” and the Activity [3] was “Non-Toxic”. The IC50 [4] was 3.8 µM, the Activity [5] was 83.7% and the Activity [6] was “inactive”. For the same molecule, the Activity [7] was “inactive”, the Activity [8] was 38.21% and the Activity [9] was 6.77%. The Activity [10] was “inactive”, the Activity [11] was “Non-Toxic” and the Activity [12] was “inactive”. It also gave an Activity [13] of 0%, an Activity [14] of 40.7% and an Activity [15] of 8.1%. The Activity [16] was “Dose-dependent effect”, the Activity [17] was “Active” and the Activity [18] was “inactive”. The Activity [19] was “inactive”, the Activity [20] was 44.01% and the Activity [21] was “inactive”. For the same molecule, the Activity [22] was “inactive”, the inhibition in vivo at 12 mg/kg [23] was 61.3% and the Activity [24] was 13.4%. For the same molecule, the Activity [25] was 0%.
